Calls of active or inactive are those of the source. The calls are words filed in the database; no cut-off is given here.
Experiments:
CYP3A4 = CYP3A4 (Homo sapiens, UniProt P08684); experiment: Inhibition of CYP3A4 in human liver microsomes assessed as residual activity at 5 uM using midazolam as substrate after 20 mins by LC-MS/MS analysis; format: ADME; settings: probe midazolam, read-out: Activity
Summary of the method: (§1)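 Pooled human liver microsomes (0.1 mg/mL) in 100 mM Na-K phosphate pH 7.4 with 1 mM NADPH. Test compound at 5 μM was co-incubated with a probe cocktail including midazolam (1.5 μM) and S-mephenytoin (30 μM) at 37 °C for 20 min. The reaction was stopped with 80% acetonitrile. 1'-Hydroxymidazolam (CYP3A4) and 4'-hydroxymephenytoin (CYP2C19) were measured by LC-MS/MS. Residual activity = activity with compound / vehicle activity × 100.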

CYP2C19 = CYP2C19 (Homo sapiens, UniProt P33261); experiment: Inhibition of CYP2C19 in human liver microsomes assessed as residual activity at 5 uM using S-mephenytoin as substrate after 20 mins by LC-MS/MS analysis; format: ADME; settings: probe S-mephenytoin, read-out: Activity; summary of the method: as §1
CYP2C19, sequence (P33261 whole entry): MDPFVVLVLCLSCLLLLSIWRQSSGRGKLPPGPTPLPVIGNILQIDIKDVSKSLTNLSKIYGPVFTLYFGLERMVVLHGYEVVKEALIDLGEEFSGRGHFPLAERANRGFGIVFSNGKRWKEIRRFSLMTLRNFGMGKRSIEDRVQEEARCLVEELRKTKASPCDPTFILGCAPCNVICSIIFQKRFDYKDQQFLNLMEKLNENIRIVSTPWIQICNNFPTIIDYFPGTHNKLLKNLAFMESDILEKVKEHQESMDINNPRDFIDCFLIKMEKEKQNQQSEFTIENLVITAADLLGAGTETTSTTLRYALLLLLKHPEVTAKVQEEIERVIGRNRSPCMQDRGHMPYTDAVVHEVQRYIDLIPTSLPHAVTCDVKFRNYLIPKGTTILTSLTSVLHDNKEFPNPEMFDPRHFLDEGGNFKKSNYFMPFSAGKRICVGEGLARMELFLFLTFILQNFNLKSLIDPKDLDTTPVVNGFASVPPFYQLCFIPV

Rattus norvegicus [1] = experiment: Inhibition of VAP-1 in Wistar rat plasma at 1 mg/kg, po using 14C-benzylamine as substrate preincubated for 20 mins followed by substrate addition measured after 1 hr by scintillation spectrometric analysis; format: functional
Summary of the method: (§2)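 Male Wistar rats (n = 4) dosed orally. Tail-vein blood was taken under ether anaesthesia before dosing and at 1 or 6 h after. Plasma was kept at -80 °C. 100 μL plasma was reacted with 14C-benzylamine at 37 °C for 2 h. Non-specific activity was measured with 1 mmol/L FR299676 and subtracted. 14C-Benzaldehyde was counted by liquid scintillation. Inhibition ratio = fall from the pre-dose activity, in %.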

Rattus norvegicus [2] = experiment: Inhibition of VAP-1 in Wistar rat plasma at 1 mg/kg, po using 14C-benzylamine as substrate preincubated for 20 mins followed by substrate addition measured after 6 hr by scintillation spectrometric analysis; format: functional; summary of the method: as §2
Rattus norvegicus [3] = experiment: Inhibition of VAP-1 in Wistar rat plasma at 0.3 mg/kg, po using 14C-benzylamine as substrate preincubated for 20 mins followed by substrate addition measured after 1 hr by scintillation spectrometric analysis; format: functional; summary of the method: as §2
Rattus norvegicus [4] = experiment: Inhibition of VAP-1 in Wistar rat plasma at 0.3 mg/kg, po using 14C-benzylamine as substrate preincubated for 20 mins followed by substrate addition measured after 6 hr by scintillation spectrometric analysis; format: functional; summary of the method: as §2
[5] = Aqueous solubility of the compound in solution at pH 6.8; format: physicochemical
[6] = Aqueous solubility of the compound in solution at pH 6.8 in presence of 15 mM sodium taurocholate; format: physicochemical; settings: aqueous solution with 15 mM sodium taurocholate
[7] = AUC (0 to 24 hrs) in Wistar rat at 1 mg/kg, iv by LC-MS/MS analysis; format: ADME, organism-based; design: dose 1 mg/kg, time < 24 hr, route intravenous; settings: in vivo
Summary of the method: (§3)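 Male Wistar rats, fasted about 18 h, dosed at 1 mg/kg iv (solution in 5% DMSO in water) or orally, n = 3. Plasma was deproteinated with acetonitrile and the compound was quantified by LC-MS/MS. Parameters came from non-compartmental analysis.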

[8] = AUC (0 to 24 hrs) in Wistar rat at 1 mg/kg, po by LC-MS/MS analysis; format: ADME, organism-based; design: dose 1 mg/kg, time < 24 hr, route oral; settings: in vivo; summary of the method: as §3
[9] = Cmax in Wistar rat at 1 mg/kg, po by LC-MS/MS analysis; format: ADME, organism-based; design: dose 1 mg/kg, route oral; settings: in vivo; summary of the method: as §3
[10] = Total clearance in Wistar rat at 1 mg/kg, iv by LC-MS/MS analysis; format: ADME, organism-based; settings: in vivo; summary of the method: as §3
[11] = Half life in Wistar rat at 1 mg/kg, iv by LC-MS/MS analysis; format: ADME, organism-based; settings: in vivo; summary of the method: as §3
[12] = Half life in Wistar rat at 1 mg/kg, po by LC-MS/MS analysis; format: ADME, organism-based; settings: in vivo; summary of the method: as §3
[13] = Volume of distribution at steady state in Wistar rat at 1 mg/kg, iv by LC-MS/MS analysis; format: ADME, organism-based; settings: in vivo, read-out: Vdss; summary of the method: as §3
[14] = Oral bioavailability in Wistar rat at 1 mg/kg by LC-MS/MS analysis; format: ADME, organism-based; settings: in vivo; summary of the method: as §3
Rattus norvegicus [15] = experiment: In vivo inhibition of VAP-1 in STZ-induced diabetic Sprague-Dawley rat assessed as reduction in proteinuria progression at 0.3 to 1 mg/kg, po for 4 weeks measured after 24 hrs by Bradford colorimetric assay; format: functional, organism-based
Summary of the method: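 Male SD rats (6 weeks old) given STZ 65 mg/kg ip in citrate-buffered saline pH 4.5; sham rats got buffer. Groups were set by plasma glucose and body weight at day 3. Dosing was oral in 0.5% MC, 5 mL/kg, once daily for 4 weeks. 24-h metabolic-cage urine was collected in week 4 and protein measured by Bradford assay; excretion = concentration × urine volume. Mean ± SEM; Dunnett's test against STZ control.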

Rattus norvegicus [16] = experiment: In vivo inhibition of VAP-1 in STZ-induced diabetic Sprague-Dawley rat plasma at 0.3 to 1 mg/kg, po for 4 weeks measured after 24 hrs after final dose using 14C-benzylamine as substrate by scintillation spectrometric analysis; format: functional, organism-based
Summary of the method: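 STZ-diabetic SD rats (65 mg/kg ip) dosed orally once daily for 4 weeks in 0.5% MC. Suborbital blood was taken under ether 24 h after the last dose. 50 μL plasma was reacted with 14C-benzylamine at 37 °C for 1 h, minus non-specific activity measured with 1 mmol/L FR299676. Liquid scintillation counting; mean ± SEM, Dunnett's test against STZ control.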

[17] = Plasma concentration in Wistar rat at 1 mg/kg, po after 1 hr post dose by LC-MS/MS analysis; format: ADME, organism-based; summary of the method: as §3
[18] = Plasma concentration in Wistar rat at 1 mg/kg, po after 6 hrs post dose by LC-MS/MS analysis; format: ADME, organism-based; summary of the method: as §3
[19] = molecular target: T1, Amine oxidase [copper-containing] 3 (Homo sapiens, UniProt Q16853); experiment: Inhibition of human VAP-1 expressed in CHO cells using 14C-benzylamine as substrate preincubated for 20 mins followed by substrate addition measured after 1 hr by scintillation spectrometric analysis; format: cell-based
T1 sequence (Q16853 whole entry): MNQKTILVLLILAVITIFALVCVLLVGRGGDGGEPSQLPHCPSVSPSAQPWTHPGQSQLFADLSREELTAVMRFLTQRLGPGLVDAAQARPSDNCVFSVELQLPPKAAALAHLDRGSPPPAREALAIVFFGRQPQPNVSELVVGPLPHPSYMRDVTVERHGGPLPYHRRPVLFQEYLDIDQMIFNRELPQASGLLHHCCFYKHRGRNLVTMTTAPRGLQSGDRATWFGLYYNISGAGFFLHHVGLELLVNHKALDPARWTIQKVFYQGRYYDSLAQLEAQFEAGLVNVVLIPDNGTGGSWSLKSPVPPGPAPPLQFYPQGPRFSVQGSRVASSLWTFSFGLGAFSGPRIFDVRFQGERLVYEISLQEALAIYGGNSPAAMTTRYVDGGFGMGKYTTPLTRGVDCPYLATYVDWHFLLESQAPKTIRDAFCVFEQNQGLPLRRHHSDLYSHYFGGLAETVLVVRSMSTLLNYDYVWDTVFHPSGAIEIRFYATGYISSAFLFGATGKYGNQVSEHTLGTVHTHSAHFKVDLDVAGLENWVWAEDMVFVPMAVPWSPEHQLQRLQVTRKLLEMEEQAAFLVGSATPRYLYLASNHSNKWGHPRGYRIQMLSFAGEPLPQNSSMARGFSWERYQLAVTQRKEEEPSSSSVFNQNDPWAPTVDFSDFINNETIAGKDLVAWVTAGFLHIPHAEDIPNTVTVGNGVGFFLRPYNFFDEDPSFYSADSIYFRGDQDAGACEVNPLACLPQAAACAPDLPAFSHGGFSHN

[20] = molecular target: T2, Amine oxidase [copper-containing] 3 (Rattus norvegicus, UniProt O08590); experiment: Inhibition of rat VAP-1 expressed in CHO cells using 14C-benzylamine as substrate preincubated for 20 mins followed by substrate addition measured after 1 hr by scintillation spectrometric analysis; format: cell-based
T2 sequence (O08590 whole entry): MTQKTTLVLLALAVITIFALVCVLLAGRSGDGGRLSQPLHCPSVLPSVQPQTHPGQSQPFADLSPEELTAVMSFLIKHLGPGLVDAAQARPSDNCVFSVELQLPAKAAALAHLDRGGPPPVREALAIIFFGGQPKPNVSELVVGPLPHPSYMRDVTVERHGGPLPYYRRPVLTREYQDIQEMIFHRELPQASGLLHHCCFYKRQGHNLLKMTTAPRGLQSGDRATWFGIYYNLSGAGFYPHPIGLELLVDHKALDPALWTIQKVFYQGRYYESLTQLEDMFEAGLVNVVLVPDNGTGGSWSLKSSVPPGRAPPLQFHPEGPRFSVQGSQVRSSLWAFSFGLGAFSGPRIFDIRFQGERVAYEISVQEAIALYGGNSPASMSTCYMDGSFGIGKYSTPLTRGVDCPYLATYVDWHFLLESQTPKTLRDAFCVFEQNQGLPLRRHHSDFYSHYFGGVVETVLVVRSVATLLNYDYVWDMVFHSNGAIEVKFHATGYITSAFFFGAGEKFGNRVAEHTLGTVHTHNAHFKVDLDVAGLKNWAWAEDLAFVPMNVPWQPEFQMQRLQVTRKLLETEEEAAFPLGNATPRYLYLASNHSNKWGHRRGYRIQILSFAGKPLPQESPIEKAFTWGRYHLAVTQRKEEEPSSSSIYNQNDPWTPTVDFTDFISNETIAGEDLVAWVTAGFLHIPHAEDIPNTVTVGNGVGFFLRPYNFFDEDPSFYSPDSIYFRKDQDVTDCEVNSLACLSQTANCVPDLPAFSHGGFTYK

CYP3A4, sequence (P08684 whole entry): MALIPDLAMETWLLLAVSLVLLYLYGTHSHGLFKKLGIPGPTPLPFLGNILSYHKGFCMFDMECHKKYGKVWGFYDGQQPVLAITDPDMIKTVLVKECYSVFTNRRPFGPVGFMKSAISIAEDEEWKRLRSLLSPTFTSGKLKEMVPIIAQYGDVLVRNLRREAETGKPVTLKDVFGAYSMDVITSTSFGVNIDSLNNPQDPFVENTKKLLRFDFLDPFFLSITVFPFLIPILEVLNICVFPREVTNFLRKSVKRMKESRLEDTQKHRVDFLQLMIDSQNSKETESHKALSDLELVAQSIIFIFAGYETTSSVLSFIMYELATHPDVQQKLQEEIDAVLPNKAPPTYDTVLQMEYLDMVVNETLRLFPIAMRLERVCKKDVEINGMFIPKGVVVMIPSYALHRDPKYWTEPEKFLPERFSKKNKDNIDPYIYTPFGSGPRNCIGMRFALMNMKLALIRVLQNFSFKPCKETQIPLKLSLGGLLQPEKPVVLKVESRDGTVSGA

## CN(Cc1cccc(-c2cnc(N3CCN(c4ccc(C(=O)O)cc4Cl)CC3)nc2)c1)C(=O)CN.Cl.Cl
CYP3A4
  activity at 20 min, 5 µM: 98%
CYP2C19
  activity at 20 min, 5 µM: 109%
Rattus norvegicus [1]
  inhibition in vivo at 1 mg/kg: 96%
Rattus norvegicus [2]
  inhibition in vivo at 1 mg/kg: 93%
Rattus norvegicus [3]
  inhibition in vivo at 0.3 mg/kg: 64%
Rattus norvegicus [4]
  inhibition in vivo at 0.3 mg/kg: 62%
[5]
  solubility: 2.3 µM
[6]
  solubility: 89.6 µM
[7]
  AUC(0-t) at 24 h: 1920 ng·h/mL
[8]
  AUC(0-t) at 24 h: 334 ng·h/mL
[9]
  Cmax: 113 ng/mL
[10]
  clearance: 8.69 mL/min/kg
[11]
  half-life: 1.39 h
[12]
  half-life: 1.29 h
[13]
  Vd: 0.386 L/kg
[14]
  bioavailability: 17.4%
Rattus norvegicus [15]
  inhibition: Active
Rattus norvegicus [16]
  inhibition: Active
[17]
  concentration at 1 h: 111 ng/mL
[18]
  concentration at 6 h: 7.1 ng/mL

## CN(Cc1cccc(-c2cnc(N3CCN(c4ccc(C(=O)O)cc4)CC3)nc2)c1)C(=O)CN.Cl.Cl
[19]
  IC50: 24 nM
[20]
  IC50: 10 nM
CYP3A4
  activity at 20 min, 5 µM: 100%
CYP2C19
  activity at 20 min, 5 µM: 106%
Rattus norvegicus [1]
  inhibition in vivo at 1 mg/kg: 68%
Rattus norvegicus [2]
  inhibition in vivo at 1 mg/kg: 60%
[5]
  solubility: < 1 µM
[6]
  solubility: < 1 µM

## CN(Cc1cccc(-c2cnc(N3CCC(C(=O)O)CC3)nc2)c1)C(=O)CN
[19]
  IC50: 1700 nM
CYP3A4
  activity at 20 min, 5 µM: 112%
CYP2C19
  activity at 20 min, 5 µM: 104%

## CN(Cc1cccc(-c2cnc(N3CCCCC3)nc2)c1)C(=O)CN
[19]
  IC50: 250 nM

## CN(Cc1cccc(-c2cnc(N3CCC[C@@H]3CO)nc2)c1)C(=O)CN
[19]
  IC50: 300 nM

## CN(Cc1cccc(-c2cnc(N3CCC[C@H]3CO)nc2)c1)C(=O)CN
[19]
  IC50: 240 nM

## CN(Cc1cccc(-c2ccc(N3CCOCC3)cc2)n1)C(=O)CN
[19]
  IC50: 2000 nM
[20]
  IC50: 160 nM

## CN(Cc1cccc(-c2ccc(N3CCOCC3)cc2)c1)C(=O)CN
CYP3A4
  activity at 20 min, 5 µM: 57%
CYP2C19
  activity at 20 min, 5 µM: 63%

## CN(Cc1cccc(-c2cnc(N3CCC(CCC(=O)O)CC3)nc2)c1)C(=O)CN
[19]
  IC50: 140 nM
CYP3A4
  activity at 20 min, 5 µM: 108%
CYP2C19
  activity at 20 min, 5 µM: 119%
